The results in this text go back to ChEMBL document CHEMBL1130132, “Selective inhibition of neuronal nitric oxide synthase by N omega-nitroarginine-and phenylalanine-containing dipeptides and dipeptide esters” (J Med Chem, 1997).

Each structure is given as a SMILES string. Where a SMILES comes first, the peptide text is derived from it. [ ]: non-standard residue; d: D form. The star is where a group is joined. dArg(NO2) = N=C(NCCC[C@@H](N)C(=O)O)N[N+](=O)[O-]; Arg(NO2) = N=C(NCCC[C@H](N)C(=O)O)N[N+](=O)[O-]; OBn = c1ccc(CO*)cc1

In general, Ki refers to the dissociation constant of the complex between target and ligand, obtained from inhibition or displacement.

The target in assay [1] is T1, Nitric oxide synthase, inducible (Mus musculus, UniProt P29477).
T1 sequence (P29477 whole entry): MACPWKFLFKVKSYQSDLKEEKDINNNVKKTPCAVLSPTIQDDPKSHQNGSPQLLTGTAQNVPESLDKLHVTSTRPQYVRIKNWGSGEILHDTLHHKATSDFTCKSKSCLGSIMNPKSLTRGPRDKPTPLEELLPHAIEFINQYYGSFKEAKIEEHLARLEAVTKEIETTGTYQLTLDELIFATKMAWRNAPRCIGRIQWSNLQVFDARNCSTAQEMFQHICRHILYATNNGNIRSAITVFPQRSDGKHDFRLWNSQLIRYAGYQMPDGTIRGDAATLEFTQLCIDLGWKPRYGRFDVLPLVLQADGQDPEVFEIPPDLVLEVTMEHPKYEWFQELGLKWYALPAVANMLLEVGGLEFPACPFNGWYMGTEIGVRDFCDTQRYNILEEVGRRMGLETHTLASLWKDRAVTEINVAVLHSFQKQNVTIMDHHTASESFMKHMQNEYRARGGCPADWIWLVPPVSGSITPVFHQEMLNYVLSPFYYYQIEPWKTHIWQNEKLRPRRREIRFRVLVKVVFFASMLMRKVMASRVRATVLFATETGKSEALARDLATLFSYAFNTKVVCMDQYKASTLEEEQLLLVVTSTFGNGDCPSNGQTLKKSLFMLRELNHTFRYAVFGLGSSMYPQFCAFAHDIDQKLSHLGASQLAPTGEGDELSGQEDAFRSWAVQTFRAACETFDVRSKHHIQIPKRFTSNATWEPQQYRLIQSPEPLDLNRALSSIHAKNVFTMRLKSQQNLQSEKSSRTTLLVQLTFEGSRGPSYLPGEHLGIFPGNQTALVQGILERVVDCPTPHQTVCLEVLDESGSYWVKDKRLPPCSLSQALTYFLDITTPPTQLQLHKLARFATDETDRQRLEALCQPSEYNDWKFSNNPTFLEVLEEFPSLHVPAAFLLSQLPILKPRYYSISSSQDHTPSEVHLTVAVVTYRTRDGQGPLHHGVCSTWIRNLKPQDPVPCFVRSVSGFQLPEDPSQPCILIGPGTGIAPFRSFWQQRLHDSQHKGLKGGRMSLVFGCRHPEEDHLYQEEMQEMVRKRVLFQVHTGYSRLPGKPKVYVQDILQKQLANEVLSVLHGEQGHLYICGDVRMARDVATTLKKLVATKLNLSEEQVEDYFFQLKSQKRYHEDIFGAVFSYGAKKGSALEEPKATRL
Put plainly: Inhibition of inducible Nitric Oxide Synthase. Put shortly:
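Purified murine macrophage iNOS expressed in recombinant E. coli (500 nmol NO/mg/min at 30 °C). Initial-rate hemoglobin capture assay in 100 mM Hepes pH 7.5 with 10-60 µM L-arginine, 100 µM DTT, 100 µM NADPH, 6.5 µM BH4 and 3 µM oxyhemoglobin, without added calcium/calmodulin. Ki taken from Dixon plots across varied L-arginine and inhibitor concentrations.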

The target of assay [2] is Nitric oxide sythases; iNOS & nNOS (Homo sapiens) (UniProt P29475+P35228). In words: Selectivity for nNOS and iNOS, ratio of Ki. The class given is protein assay.
Assay [3] is described as follows: Selectivity for iNOS and eNOS binding, ratio of Ki.
The nature of assay [4]: Selectivity for nNOS and eNOS, ratio of Ki.
Assay [5] deals with T2, Nitric oxide synthase 3 (Bos taurus, UniProt P29473).
T2 sequence (P29473 whole entry): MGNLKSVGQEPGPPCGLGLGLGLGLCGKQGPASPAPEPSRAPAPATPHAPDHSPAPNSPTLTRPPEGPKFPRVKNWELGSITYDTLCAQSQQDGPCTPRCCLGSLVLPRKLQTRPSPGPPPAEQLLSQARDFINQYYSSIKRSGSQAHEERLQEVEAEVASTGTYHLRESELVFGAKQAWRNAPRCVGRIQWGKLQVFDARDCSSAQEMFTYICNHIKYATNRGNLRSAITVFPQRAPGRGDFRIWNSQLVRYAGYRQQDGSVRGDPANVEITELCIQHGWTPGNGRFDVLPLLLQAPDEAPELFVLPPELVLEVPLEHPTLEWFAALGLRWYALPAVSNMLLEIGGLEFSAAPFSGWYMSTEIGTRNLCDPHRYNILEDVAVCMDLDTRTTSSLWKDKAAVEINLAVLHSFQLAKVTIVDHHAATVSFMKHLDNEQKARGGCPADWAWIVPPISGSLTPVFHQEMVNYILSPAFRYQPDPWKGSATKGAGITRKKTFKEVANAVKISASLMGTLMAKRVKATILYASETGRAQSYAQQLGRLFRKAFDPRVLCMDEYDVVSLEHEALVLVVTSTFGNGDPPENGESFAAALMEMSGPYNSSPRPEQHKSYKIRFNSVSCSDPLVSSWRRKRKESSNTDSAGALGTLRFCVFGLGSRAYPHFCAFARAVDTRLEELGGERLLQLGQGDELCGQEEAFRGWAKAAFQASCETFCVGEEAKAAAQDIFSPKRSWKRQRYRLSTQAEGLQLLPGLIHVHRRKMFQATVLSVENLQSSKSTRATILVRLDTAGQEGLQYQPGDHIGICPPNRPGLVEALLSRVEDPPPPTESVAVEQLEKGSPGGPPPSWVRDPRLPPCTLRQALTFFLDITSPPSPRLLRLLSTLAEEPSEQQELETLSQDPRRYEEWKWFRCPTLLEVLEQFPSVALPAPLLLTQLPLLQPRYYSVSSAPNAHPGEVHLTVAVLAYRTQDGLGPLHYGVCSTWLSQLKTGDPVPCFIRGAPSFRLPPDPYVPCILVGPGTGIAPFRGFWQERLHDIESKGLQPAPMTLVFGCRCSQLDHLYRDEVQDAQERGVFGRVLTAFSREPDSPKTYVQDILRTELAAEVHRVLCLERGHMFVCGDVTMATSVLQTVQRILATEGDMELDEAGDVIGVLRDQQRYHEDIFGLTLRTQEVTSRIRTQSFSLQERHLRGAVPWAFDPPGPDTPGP
In words: Inhibition of endothelial isoform of nitric oxide synthase. Put shortly: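 eNOS expressed in E. coli, purified and supplemented with L-arginine and BH4 (235 nmol NO/mg/min at 25 °C). NO formation was followed by oxyhemoglobin capture (80 µM) under initial rates in 50 mM Hepes pH 7.5 with 3-25 µM L-arginine, 100 µM DTT, 10 µM CaCl2, 1 µg/mL calmodulin, 5 µM BH4 and 100 µM NADPH. Ki came from Dixon plots with varied substrate and inhibitor.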

Nitric oxide sythases; iNOS & nNOS (Homo sapiens), sequence (P29475 whole entry, looked up): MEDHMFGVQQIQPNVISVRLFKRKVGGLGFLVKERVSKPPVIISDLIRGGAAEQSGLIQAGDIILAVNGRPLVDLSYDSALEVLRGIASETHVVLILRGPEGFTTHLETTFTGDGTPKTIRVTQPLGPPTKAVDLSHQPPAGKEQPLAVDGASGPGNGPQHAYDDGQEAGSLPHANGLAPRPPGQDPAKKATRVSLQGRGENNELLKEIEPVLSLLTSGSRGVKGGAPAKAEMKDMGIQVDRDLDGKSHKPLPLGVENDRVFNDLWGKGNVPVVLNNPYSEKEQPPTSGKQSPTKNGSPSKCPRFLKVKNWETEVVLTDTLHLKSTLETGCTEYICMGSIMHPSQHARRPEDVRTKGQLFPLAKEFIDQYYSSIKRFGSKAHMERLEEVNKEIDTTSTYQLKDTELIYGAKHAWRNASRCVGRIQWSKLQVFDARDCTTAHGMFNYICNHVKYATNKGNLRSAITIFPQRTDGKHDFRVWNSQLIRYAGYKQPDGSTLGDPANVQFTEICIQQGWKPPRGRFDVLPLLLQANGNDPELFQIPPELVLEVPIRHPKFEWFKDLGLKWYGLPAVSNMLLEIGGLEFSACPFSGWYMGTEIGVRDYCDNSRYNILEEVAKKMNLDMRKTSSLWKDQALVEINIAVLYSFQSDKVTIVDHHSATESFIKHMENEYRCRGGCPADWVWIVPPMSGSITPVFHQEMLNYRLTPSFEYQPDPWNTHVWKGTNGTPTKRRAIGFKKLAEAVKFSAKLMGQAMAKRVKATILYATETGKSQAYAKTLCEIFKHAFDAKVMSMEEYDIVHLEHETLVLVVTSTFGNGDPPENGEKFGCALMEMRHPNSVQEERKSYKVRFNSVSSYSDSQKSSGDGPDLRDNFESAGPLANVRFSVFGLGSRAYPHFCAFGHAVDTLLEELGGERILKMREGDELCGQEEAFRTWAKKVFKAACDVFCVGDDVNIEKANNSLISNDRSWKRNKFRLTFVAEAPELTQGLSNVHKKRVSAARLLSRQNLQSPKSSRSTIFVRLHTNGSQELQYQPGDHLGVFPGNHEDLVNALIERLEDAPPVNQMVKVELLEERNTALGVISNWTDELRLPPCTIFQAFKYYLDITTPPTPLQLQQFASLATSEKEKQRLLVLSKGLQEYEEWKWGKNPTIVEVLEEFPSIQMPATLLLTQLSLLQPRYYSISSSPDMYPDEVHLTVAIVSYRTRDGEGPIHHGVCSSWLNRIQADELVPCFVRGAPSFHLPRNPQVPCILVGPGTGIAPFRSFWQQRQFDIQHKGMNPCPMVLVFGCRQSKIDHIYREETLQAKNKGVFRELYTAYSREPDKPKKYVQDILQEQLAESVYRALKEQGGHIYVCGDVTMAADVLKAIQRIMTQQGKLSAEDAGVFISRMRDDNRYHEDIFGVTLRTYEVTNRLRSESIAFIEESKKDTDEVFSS
Nitric oxide sythases; iNOS & nNOS (Homo sapiens), sequence (P35228 whole entry, looked up): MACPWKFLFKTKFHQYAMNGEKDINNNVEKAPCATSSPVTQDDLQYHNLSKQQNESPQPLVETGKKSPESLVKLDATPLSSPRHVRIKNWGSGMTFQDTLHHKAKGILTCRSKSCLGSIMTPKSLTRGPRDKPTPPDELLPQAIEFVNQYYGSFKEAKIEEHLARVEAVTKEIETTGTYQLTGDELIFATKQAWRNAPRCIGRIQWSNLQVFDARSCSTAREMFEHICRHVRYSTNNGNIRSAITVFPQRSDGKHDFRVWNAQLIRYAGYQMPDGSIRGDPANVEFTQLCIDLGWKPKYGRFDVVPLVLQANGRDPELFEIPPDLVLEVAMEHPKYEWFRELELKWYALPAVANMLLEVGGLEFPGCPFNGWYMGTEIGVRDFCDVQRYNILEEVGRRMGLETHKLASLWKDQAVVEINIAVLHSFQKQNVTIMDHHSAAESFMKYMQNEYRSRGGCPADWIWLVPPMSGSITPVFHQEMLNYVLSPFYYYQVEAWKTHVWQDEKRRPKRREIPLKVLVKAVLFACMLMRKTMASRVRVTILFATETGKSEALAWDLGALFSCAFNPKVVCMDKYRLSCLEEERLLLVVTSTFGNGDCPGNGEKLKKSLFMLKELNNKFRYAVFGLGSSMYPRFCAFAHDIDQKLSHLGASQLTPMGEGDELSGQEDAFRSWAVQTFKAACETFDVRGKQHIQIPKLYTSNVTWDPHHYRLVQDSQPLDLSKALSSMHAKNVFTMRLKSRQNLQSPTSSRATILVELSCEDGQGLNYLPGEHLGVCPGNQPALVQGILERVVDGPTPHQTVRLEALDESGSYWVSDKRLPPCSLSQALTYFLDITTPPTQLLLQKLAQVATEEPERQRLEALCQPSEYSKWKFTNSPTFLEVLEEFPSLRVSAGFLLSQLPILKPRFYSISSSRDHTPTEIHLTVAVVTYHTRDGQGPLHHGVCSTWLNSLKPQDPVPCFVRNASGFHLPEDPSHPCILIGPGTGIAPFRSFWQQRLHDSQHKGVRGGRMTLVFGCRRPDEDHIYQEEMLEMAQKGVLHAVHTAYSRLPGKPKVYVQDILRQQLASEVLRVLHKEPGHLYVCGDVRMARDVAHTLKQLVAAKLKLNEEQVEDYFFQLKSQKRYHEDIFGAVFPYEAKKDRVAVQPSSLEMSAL

Take `N/C(=N\CCC[C@H](NC(=O)[C@@H](N)Cc1ccccc1)C(=O)OCc1ccccc1)N[N+](=O)[O-]` (H-Phe-[Arg(NO2)]-OBn): the Ki worked out at 45 µM in assay [1] and 250 µM in assay [5]. For the same compound, the Selectivity came out at 0.41 in assay [2], 5.6 in assay [3] and 2.3 in assay [4].
Consider `COC(=O)[C@@H](CCCNC(=N)N[N+](=O)[O-])NC(=O)[C@H](N)Cc1ccccc1` [listing 1 of 2 here], for which the Ki was 1200 µM in assay [1] and 8500 µM in assay [5].
In the case of `N/C(=N\CCC[C@H](N)C(=O)N[C@@H](Cc1ccccc1)C(=O)O)N[N+](=O)[O-]`, the Ki in assay [1] was determined as 160 µM; in assay [5], 395 µM. Further, the Selectivity in assay [2] was 8.9; in assay [3], 2.5; in assay [4], 21.9.
For `N/C(=N\CCC[C@@H](NC(=O)[C@H](N)Cc1ccccc1)C(=O)O)N[N+](=O)[O-]` (H-[dF]-[dArg(NO2)]-OH) the same measures were 13600 µM, 90 µM, 800, 0.0066 and 5.3.
With `COC(=O)[C@H](CCC/N=C(\N)N[N+](=O)[O-])NC(=O)[C@@H](N)Cc1ccccc1`, the values for the Ki in assay [1] and in assay [5] were 204 µM and 1350 µM, respectively. Further, the Selectivity in assay [2] is 0.55; in assay [3], 6.6; in assay [4], 3.6.
The matching figures for `N/C(=N\CCC[C@H](N)C(=O)N[C@@H](Cc1ccccc1)C(=O)OCc1ccccc1)N[N+](=O)[O-]`: 18 µM, 125 µM, 0.33, 6.9 and 2.3.
For `COC(=O)[C@@H](CCC/N=C(\N)N[N+](=O)[O-])NC(=O)[C@@H](N)Cc1ccccc1` the same measures were 7500 µM, 150 µM, 83.3, 0.02 and 1.7.
The matching figures for `COC(=O)[C@@H](Cc1ccccc1)NC(=O)[C@@H](N)CCC/N=C(\N)N[N+](=O)[O-]`: 100 µM, 525 µM, 1.1, 5.3 and 5.7.
In the case of `COC(=O)[C@@H](Cc1ccccc1)NC(=O)[C@H](N)CCC/N=C(\N)N[N+](=O)[O-]`, the Selectivity is 43.3 in assay [2], 0.058 in assay [3] and 2.5 in assay [4].
For `N/C(=N\CCC[C@H](NC(=O)[C@@H](N)Cc1ccccc1)C(=O)O)N[N+](=O)[O-]` (H-Phe-[Arg(NO2)]-OH) the same measures were 0.66, 5.3 and 3.5.
On to `N=C(NCCC[C@H](NC(=O)[C@@H](N)Cc1ccccc1)C(=O)O)N[N+](=O)[O-]` (H-Phe-[Arg(NO2)]-OH), for which the Ki in assay [1] was 93 µM; in assay [5], 490 µM.
As for `COC(=O)[C@H](Cc1ccccc1)NC(=O)[C@@H](N)CCC/N=C(\N)N[N+](=O)[O-]`, the Ki in assay [1] was 45 µM; in assay [5] it was 400 µM.
The matching figures for `COC(=O)[C@@H](Cc1ccccc1)NC(=O)[C@H](N)CCCNC(=N)N[N+](=O)[O-]`: 6500 µM and 375 µM.
Regarding `COC(=O)[C@@H](CCCNC(=N)N[N+](=O)[O-])NC(=O)[C@H](N)Cc1ccccc1` [listing 2 of 2 here], the Ki in assay [1] was 3600 µM; in assay [5] it was 5 µM.
